Activity calls are given as the source filed them. No cut-off for these calls is given here.
Tests used:
[1] = tested on: DU-145; test: Cytotoxicity against human DU145 cells after 72 hrs by MTT assay; type: functional; details: DU-145, 72 h
Method in brief: (§1)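 ATCC lines grown in DMEM with 10% FBS, glutamine, antibiotics, 37 °C, 5% CO2; 2000–3000 cells/well plated, compound added 24 h later during log growth. Eight concentrations, 0.25–50 μM (from 20 mM DMSO stock), 72 h exposure; MTT absorbance at 540 nm. GI50 = concentration giving 50% growth inhibition versus untreated cells; duplicate wells, two separate experiments.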

[2] = tested on: MCF7; test: Cytotoxicity against human MCF7 cells after 72 hrs by MTT assay; type: functional; details: MCF7, 72 h; method in brief: as §1
[3] = tested on: A2780; test: Cytotoxicity against human A2780 cells after 72 hrs by MTT assay; type: functional; details: A2780, 72 h; method in brief: as §1
[4] = species: Ovis aries; test: (§2) Inhibition of dynamin 1 GTPase activity in sheep brain peripheral membrane by microplate spectrophotometry; type: cell membranes
Method in brief: (§3)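 Sheep brain dynamin I, affinity-purified on GST-Amph2-SH3, used at 20 nM. Sample preincubated 12 min at 37 °C with 0.3 mM GTP in Tris pH 7.5 buffer containing Mg2+, Tween 80 and protease inhibitors. Enzyme then added; 30 min at 37 °C with shaking; phosphatidylserine liposome stimulation. Stopped with EDTA; malachite green phosphate readout at 650 nm against phosphate standard curve.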

[5] = tested on: HT-29; test: Cytotoxicity against human HT-29 cells after 72 hrs by MTT assay; type: functional; details: HT-29, 72 h; method in brief: as §1
[6] = as §2; type: cell membranes, Ovis aries; method in brief: as §3

`C=C(CCC(C)C1C(O)CC2C3CCC4CC(O)CCC4(C)C3CC(O)C21C)C(C)C` (stereo not given) showed a GI50 [1] of 27 µM, a GI50 [2] of 18 µM and a GI50 [3] of 19 µM. The Activity [4] was “inactive” and the GI50 [5] was 18 µM.
`CC(C)CCCC(C)C1C(O)CC2C3CCC4CC(O)CCC4(C)C3CC(O)C21C` (stereo not given) gave a GI50 [1] of 6.7 µM, a GI50 [2] of 5.5 µM and a GI50 [3] of 5.4 µM. The Activity [4] was “inactive” and the GI50 [5] was 5 µM.
Work on `CC(C)C(C)/C=C/C(C)C1C(O)CC2C3CCC4CC(O)CCC4(C)C3CC(O)C21C` (stereo not given) yielded a GI50 [1] of 27 µM, a GI50 [2] of 17 µM and a GI50 [3] of 10 µM. For the same molecule, the Activity [4] was “inactive” and the GI50 [5] was 7 µM.
Molecule `C=C(C)C(CC)CCC(C)C1C(O)CC2C3CCC4CC(O)CCC4(C)C3CC(O)C21C` (stereo not given) has a GI50 [1] of 13 µM, a GI50 [2] of 10 µM and a GI50 [3] of 11 µM. The IC50 [6] was > 300 µM and the GI50 [5] was 7.1 µM.

Source: ChEMBL document CHEMBL1151817, “Steroids from an Australian sponge Psammoclema sp” (J Nat Prod, 2009)
